The results in this text go back to ChEMBL document CHEMBL1121917, “Structure--activity relationships in a broad-spectrum anthelmintic series. Acid chloride phenylhydrazones. 1. Aryl substitutions and chloride variations” (1981).

Assay [1] is filed under the species Canis familiaris. Briefly: Percent reduction in Uncinaria eggs per gram, after oral treatment of 100 mg/dog dose of compound in a single treatment. It counts as functional, Canis lupus familiaris, Egg. The method, boiled down: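 Dogs naturally infected with Toxascaris leonina were experimentally infected with mixed Ancylostoma caninum and Uncinaria stenocephala larvae. Finely ground compound was given orally in gelatin capsules. Three egg count determinations were made before and three after treatment in each experiment.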

For assay [2], the species on record is Canis familiaris. Kind of assay: Percent reduction in Ancylostoma eggs per gram, after oral treatment of 100 mg/dog dose of compound in a single treatment. It counts as functional, Canis lupus familiaris, Egg. The essentials:
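Dogs naturally infected with Toxascaris leonina were experimentally infected with mixed Ancylostoma caninum and Uncinaria stenocephala larvae. Finely ground compound was given orally in gelatin capsules. Fecal egg counts were taken three times before and three times after treatment, and activity was taken as the fall in egg counts.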

The species named for assay [3] is Mus musculus. Briefly: Percent clearance of Nematospiroides dubius from mouse after oral treatment of 7.5 mg/mouse/day. It counts as functional. The method, boiled down:
(§1)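 Mice naturally carrying Syphacia obvelata were experimentally infected with Nematospiroides dubius and Hymenolepis nana, then grouped after a 2-week prepatency. Finely ground compound was suspended in aqueous 0.10% carboxymethylcellulose, 0.04% polysorbate 80 and 0.0042% polyparaben, and 0.1 mL was given orally by cannula once daily for 4 days to five mice. Necropsy followed 2 days later, scoring presence or absence of each parasite. Control clearance was subtracted from the treated clearance.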

Assay [4] has as its system Ovis aries. Briefly: Percent reduction in Trichuris eggs per gram, after treatment with 100 mg/kg dose of compound perorally in sheep. The conditions noted are these: route oral. It counts as functional, Egg. The essentials:
(§2)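 Naturally parasitized lambs, dosed orally either with a suspension by stomach tube or with finely ground compound in gelatin capsules by balling gun. Activity was scored by the clinical test method, meaning a significant fall in helminth egg counts after treatment.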

For assay [5], the system named is Ovis aries. Briefly: Percent reduction in Haemonchus eggs per gram, after treatment with 100 mg/kg dose of compound perorally in sheep. In kind it is functional, Egg. To be noted: route oral. The essentials:
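Naturally parasitized lambs received compound orally, either as the aqueous suspension by stomach tube or as finely ground powder in gelatin capsules by balling gun. Activity was judged by the clinical test method, as a significant decrease in posttreatment helminth egg counts.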

For assay [6], the system named is Ovis aries. Kind of assay: Percent reduction in Oesophagostomum eggs per gram, after treatment with 100 mg/kg dose of compound perorally in sheep. The conditions noted are these: route oral. It counts as functional, Egg. The method, boiled down:
(§3)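 Naturally parasitized lambs were dosed orally at the stated mg/kg. Dosing was either as a suspension of finely ground compound by stomach tube, or as ground compound weighed into gelatin capsules and given by balling gun. Activity was scored by the clinical test method: the decrease in posttreatment helminth eggs per gram.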

In assay [7] the test system is Ovis aries. Kind of assay: Percent reduction in Moniezia eggs per gram, after treatment with 100 mg/kg dose of compound perorally in sheep. It counts as functional, Egg. To be noted: route oral. The method, boiled down:
as §3

For assay [8], the system named is Ovis aries. Briefly: Percent reduction in Trichostrongylus eggs per gram, after treatment with 100 mg/kg dose of compound perorally in sheep. To be noted: route oral. It counts as functional, Egg. The essentials: as §2
In assay [9] the test system is Ovis aries. Kind of assay: Percent reduction in Nematodirus eggs per gram, after treatment with 100 mg/kg dose of compound perorally in sheep. The conditions noted are these: route oral. It counts as functional, Egg. The method, boiled down:
as §3

For assay [10], the system named is Ovis aries. Kind of assay: Percent reduction in Ostertagia eggs per gram, after treatment with 100 mg/kg dose of compound perorally in sheep. It counts as functional, Egg. The conditions noted are these: route oral. The essentials:
as §3

Assay [11] concerns Ovis aries. Briefly: Percent reduction in Strongyloides eggs per gram, after treatment with 100 mg/kg dose of compound perorally in sheep. In kind it is functional, Egg. To be noted: route oral. The essentials:
as §2

The species named for assay [12] is Mus musculus. Briefly: Percent clearance of Nematospiroides dubius from mouse after oral treatment of 0.45 mg/mouse/day. It counts as functional. The method, boiled down: as §1
For assay [13], the species on record is Mus musculus. Briefly: Percent clearance of Hymenolepis nana from mouse after oral treatment of 0.45 mg/mouse/day. In kind it is functional. The essentials: as §1
Assay [14] relates to Ovis aries. Briefly: Percent reduction in Trichuris eggs per gram, after treatment with 200 mg/kg dose of compound perorally in sheep. It counts as functional, Egg. To be noted: dose 100 mg/kg; route oral; in the assay text read “100 mg/kg” for “200 mg/kg”. The essentials:
as §2

In assay [15] the test system is Ovis aries. Briefly: Percent reduction in Haemonchus eggs per gram, after treatment with 200 mg/kg dose of compound perorally in sheep. In kind it is functional, Egg. The conditions noted are these: dose 100 mg/kg; route oral; in the assay text read “100 mg/kg” for “200 mg/kg”. The essentials: as §3
The subject of assay [16] is Ovis aries. Briefly: Percent reduction in Oesophagostomum eggs per gram, after treatment with 200 mg/kg dose of compound perorally in sheep. The conditions noted are these: dose 100 mg/kg; route oral; in the assay text read “100 mg/kg” for “200 mg/kg”. It counts as functional, Egg. The essentials: as §3
In assay [17] the test system is Ovis aries. Kind of assay: Percent reduction in Nematodirus eggs per gram, after treatment with 200 mg/kg dose of compound perorally in sheep. It counts as functional, Egg. The conditions noted are these: route oral. The essentials: as §3

As to `O=[N+]([O-])c1ccc(N/N=C(\Cl)c2ccccc2)cc1`, the Reduction in the assay filed under Canis familiaris [1] is 0%; in the assay filed under Canis familiaris [2], 0%; in the assay with Ovis aries [4], 100%; in the assay with Ovis aries [5] it was 0%; in the assay with Ovis aries [6], 0%; with Ovis aries [7] it was 100%. Besides, the Reduction was found to be 57% in the assay on Ovis aries [8], 0% in the assay on Ovis aries [9], 33% in the assay with Ovis aries [10] and 58% with Ovis aries [11]. Further, the Parasite_Clearance in the assay filed under Mus musculus [3] came out at 0%.
In the case of `Cl/C(=N\Nc1ccccc1)c1ccccc1`, the results for the Parasite_Clearance in the assay filed under Mus musculus [12] and in the assay listed under Mus musculus [13] were 100% and 40%, respectively. For the same compound, the Reduction in the assay with Ovis aries [14] is 0%; with Ovis aries [15], 87%; with Ovis aries [16], 89%; in the assay with Ovis aries [17], 100%.
